# High-throughput results: PubChem, several laboratories
# Sampled rows, rich in hits. Any-hit rate of the full collection: about 3.6%.
# NR3A LBD binder: modulators (binders) of human NR3A ligand-binding domain | NR3A LBD differential scanning fluorimetry, Tm shift; 0% = protein alone, 100% = glycine-bound protein | Tm shift relative to glycine control, % at 25 µM | 340,000 compounds, 2.5% hits | AID 1259313;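 active = melting temperature shift of at least 10% of the positive control shift, at one fixed dose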
# ATG4B inh: ATG4B (human) cysteine protease inhibition; AID 504462; ATG4B cleavage of LC3-PLA2, NBD-HPC fluorescence, 1 h; 340,000 compounds, 0.51% hits; inhibition, % at 8.33 µM; Q9Y4P1; in the data active = inhibition above about 40%
# NadD inh: NadD (S. aureus) enzyme inhibition; purified NadD enzyme, colorimetric absorbance read-out; inhibition, % at 20 µM; 360,000 compounds, 0.78% hits; AID 602399; in the data active = inhibition above about 26%
# SENP1 inh: blocks the human SENP1 SUMO protease catalytic domain; Q9P0U3; recombinant SENP1 catalytic domain, CyPet-SUMO1-YPet FRET cleavage; inhibition, % at 10 µM; 360,000 compounds, 0.21% hits;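 active = inhibition at least 30% at 10 µM, raw YFP signal under a set limit, fluorescence ratio 0.5 to 1.5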;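 also: 0% = enzyme with DMSO and 100% = no enzyme wells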
# Target sequence (Q9P0U3 419-644 limits assumed): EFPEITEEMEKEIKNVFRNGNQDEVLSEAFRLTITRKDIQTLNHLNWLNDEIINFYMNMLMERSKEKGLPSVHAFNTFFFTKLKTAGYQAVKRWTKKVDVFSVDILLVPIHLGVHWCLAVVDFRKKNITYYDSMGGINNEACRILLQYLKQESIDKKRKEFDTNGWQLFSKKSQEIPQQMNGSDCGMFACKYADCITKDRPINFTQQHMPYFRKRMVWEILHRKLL
#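 Assay system: hSENP1 catalytic domain, recombinant. Amount: SENP1 enzyme, 20 pM final. Schedule: 50 min reaction, RT, dark. Technique: FRET, CFP and YFP emission. Control set: no-enzyme wells low, DMSO-plus-enzyme wells high control.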
# UCH37 DUB inh: human UCH37 deubiquitinating enzyme inhibition; 330,000 compounds, 0.33% hits; inhibition, % (concentration not given with the values); purified proteasome/UCH37, Ub-AMC cleavage fluorescence; AID 588478; Q9Y5K5;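 active = mean inhibition over replicate wells above about 20%, limit read from the data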;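 also: 0% = compound-free wells with enzyme and 100% = wells lacking proteasome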
#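 system = Proteasome-associated human UCH37 deubiquitinase | amount = 0.15 nM proteasome as dispensed | medium = pH 7.4 Tris-HCl (50 mM) with ovalbumin, ATP-MgCl2, DTT | incubation = 30 min preincubation with enzyme, 25 min cleavage at room temperature | detection = AMC fluorescence 355/460 nm | read-out basis = percent inhibition | controls = no-proteasome and no-compound wells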
# ATG4B confirm: confirmation of human ATG4B inhibitors; shares compounds with ATG4B inh; ATG4B protease fluorescent substrate cleavage assay; inhibition, % at 8.33 µM; 320 compounds, 92% hits; in the data active = inhibition above about 39%
# PLA2 counter: counter-screen for ATG4B inhibitors: human phospholipase A2; 1,600 compounds, 66% hits; inhibition, % at 8.33 µM; shares compounds with ATG4B inh; purified PLA2, NBD-C6-HPC fluorescence, 45 min; in the data active = inhibition above about 50%
# Target sequence (P04054 whole entry, looked up): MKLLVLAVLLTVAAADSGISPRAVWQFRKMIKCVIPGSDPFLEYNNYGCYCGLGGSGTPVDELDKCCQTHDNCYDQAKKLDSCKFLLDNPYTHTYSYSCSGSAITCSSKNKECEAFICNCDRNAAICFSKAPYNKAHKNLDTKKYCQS
# * marks the source's active call; other numbers are inactive results; nt = not tested or not shown.
SMILES,NR3A LBD binder,ATG4B inh,NadD inh,SENP1 inh,UCH37 DUB inh,PLA2 counter,others
COc1ccc(NC(=O)c2ccco2)cc1NC(=O)c1c(OC)cccc1OC,-1,46*,1,0,5,52*,
Cc1cc(C)n(N=Cc2ccco2)c(=O)c1C#N,nt,nt,nt,nt,10,nt,
COc1ccc(NC(=O)CCCNC(=O)c2ccc(Cl)cc2)cc1S(=O)(=O)N1CCCCC1,12*,-4,3,3,0,nt,
O=C(Nc1nnc(CSCc2ccccc2F)s1)c1cccc([N+](=O)[O-])c1,2,51*,5,-7,-2,58*,
COc1cc(OC)c(C=NN2CCN(c3ccccc3OC)CC2)c(OC)c1,nt,nt,nt,nt,1,nt,
FC(F)(F)c1ccccc1Cc1c(-c2cccc(Cl)c2)nc2ccc(Br)cn12,nt,nt,7,28,nt,nt,
COc1ccc(C=NNC(=O)c2ccccc2Br)cc1COc1ccccc1,nt,nt,nt,nt,0,nt,
O=C1c2ccccc2C(=O)N1CCCc1c[nH]c2ccc(Cl)cc12,8,53*,-12,-4,1,50,
CN(C)S(=O)(=O)c1cccc(NC(=S)NN=Cc2cc(Br)ccc2O)c1,nt,nt,nt,nt,1,nt,
Cc1cc(C)nc(N=C(N)N2CCc3ccccc32)n1,nt,nt,nt,nt,4,nt,
CCOc1ccc(NC(=S)Nc2ccc(OCc3ccccc3)cc2)cc1,8,1,7,5,0,nt,
Cc1cccc(C)c1N1CCN(C(=O)Nc2ccc3c(c2)OCCO3)CC1,1,44*,0,0,2,63*,
Cc1ccc(C(=O)Nc2cc([N+](=O)[O-])ccc2F)s1,12*,-3,1,0,2,nt,
Cc1nn(CC(=O)NN=Cc2ccc(F)cc2)c(C)c1[N+](=O)[O-],nt,nt,nt,nt,2,nt,
Cc1nn(CCC(N)=O)c2nc(-c3cccs3)cc(C(F)(F)F)c12,-6,86*,-7,1,-331,84*,
COc1cccc(NC(=O)c2ccc3c(c2)OCO3)c1,7,2,-8,0,1,nt,
Cc1ccc(NC(=S)NNc2ccc(C(=O)O)cc2[N+](=O)[O-])cc1C,-4,-2,-2,3,4,nt,
COc1cc(C(C)=NNC(=O)Cc2c(C)[nH][nH]c2=O)ccc1O,nt,nt,nt,nt,-1,nt,
CCN(Cc1ccc2c(c1)OCCO2)C(=O)CSc1nc(C)nc2sc(C)c(C)c12,-1,47*,3,1,3,68*,
O=C(NN=Cc1cn(-c2ccccc2)nc1-c1ccccc1)c1ccc(Br)o1,nt,nt,nt,nt,-5,nt,
CC(=NNC(=O)c1ccc2c(c1)OCO2)c1cccc([N+](=O)[O-])c1,nt,nt,nt,nt,2,nt,
CCOC(=O)C1=C(c2ccccc2)NC(SCC(=O)Nc2cccc(C)c2)=C(C#N)C1c1ccco1 (configuration not stated),5,48*,1,1,-2,55*,
Cc1cccc(C=NN2CCN(c3ccccc3)CC2)c1,nt,nt,nt,nt,2,nt,
COc1ccc2ccccc2c1C=NN1C(=O)CSC1=S,nt,nt,nt,nt,3,nt,
O=C(Nc1nc(COc2ccccc2)cs1)c1ccccc1F,2,54*,-8,3,5,33,
SMILES,NR3A LBD binder,ATG4B inh,NadD inh,SENP1 inh,UCH37 DUB inh,PLA2 counter,others
CCc1ccc(NC(=O)CSc2nc3cc(C(=O)OC)ccc3c(=O)n2Cc2ccco2)cc1,0,-5,26,1,-5,nt,
Oc1cccc2c(NC(=S)Nc3ccc(OC(F)F)cc3)cccc12,11*,-20,2,-42,1,nt,
CCOc1ccc(C2=CS/C(=C(\C#N)c3nnc4n3CCCCC4)N2CC)cc1,-17,48*,0,3,13,42,ATG4B confirm=72*
CCCc1ccc(OC(=O)c2cccs2)cc1,1,43*,-4,3,3,28,ATG4B confirm=70*
CCN(Cc1ccccc1)c1ccc(N=Nc2nn(C)c(C)c2[N+](=O)[O-])cc1,-12,53*,4,5,1,35,
CCOc1cc(C(N)=O)cc(Br)c1OCc1ccccc1,-1,46*,-4,3,6,60*,
COc1ccc2c(c1OC)C(=O)OC2Nc1nc(-c2cccc([N+](=O)[O-])c2)cs1 (configuration not stated),-2,52*,-8,1,6,71*,
CC1SC(=NN=Cc2ccco2)N(Cc2ccccc2)C1=O (configuration not stated),nt,nt,nt,nt,7,nt,
COc1ccc(C(=O)NC(=S)Nc2ccc(N3CCCC3)cc2)cc1,1,2,5,4,3,nt,
O=C(NN=Cc1cccnc1)C1c2ccccc2Oc2ccccc21,nt,nt,nt,nt,3,nt,
CC1(c2ccc(NC(=O)c3ccccc3F)cc2)CC1(Cl)Cl (configuration not stated),-6,57*,-7,0,5,67*,
COc1ccccc1/C=C1\Cc2ccccc2C1=O,9,14,-11,-25,-4,nt,
O=C(O/N=C1/CCSc2ccccc21)c1ccccc1,1,42*,-6,2,nt,37,ATG4B confirm=72*
CC1CCCCC1NC(=S)Nc1ccc(SC(F)F)cc1 (configuration not stated),10,23,0,2,0,nt,
CCOC(=O)C1CCCN(C2=NC(=O)/C(=C/c3ccc(OC)c(OC)c3)S2)C1 (configuration not stated),-1,-12,6,-6,0,nt,
O=C(O)CN1C(=O)/C(=C\c2cc([N+](=O)[O-])ccc2OCc2ccccc2Cl)SC1=S,-5,75*,15,9,8,60*,
Cc1onc(-c2ccccc2)c1CNC(=O)Nc1cccc(Cl)c1,5,46*,-4,3,5,44,ATG4B confirm=73*
O=C(O)c1cc(-c2ccc(-c3c(-c4ccc5c(c4)OCO5)noc3-c3ccsc3)cc2)nc2ccccc12,-5,62*,18,0,8,34,ATG4B confirm=18
CC1(C)CC(=O)c2cc(C(=O)O)c(=O)n(-c3ccccc3)c2C1,0,-7,11,-13,-2,nt,
COc1cc(C=NNc2nc3ccccc3s2)ccc1OC(=O)c1ccccc1F,nt,nt,nt,nt,-4,nt,
CC(/C=C1\SC(=S)N(NS(=O)(=O)c2ccccc2)C1=O)=C\c1ccccc1,-7,49*,18,1,9,47,ATG4B confirm=59*
S=c1[nH]ncn1N=Cc1ccccc1,nt,nt,nt,nt,2,nt,
Cc1ccccc1NC(=O)CN1C(=O)S/C(=C\c2ccc(-c3cc(C(=O)O)ccc3C)o2)C1=O,-13,42*,41*,-25,2,21,ATG4B confirm=55*
O=c1c2ccccc2nc(SCc2cn3ccsc3n2)n1-c1ccc(F)cc1,-4,75*,8,0,-1,71*,
COc1ccc(C(C)=O)cc1CSc1nc2ccccc2c(=O)n1-c1cccc(C)c1,-2,79*,5,3,5,33,ATG4B confirm=50*
COc1ccc(OC)c(-c2csc(N(Cc3ccco3)C(=O)c3cccs3)n2)c1,4,57*,1,1,1,72*,
CCOc1ccccc1C=Nn1c(COc2ccccc2)n[nH]c1=S,nt,nt,nt,nt,3,nt,
O=C(Nc1ccc(Cl)cc1)N(CCCN1CCOCC1)Cc1cccs1,-2,0,-2,3,7,nt,
